Measurements published in ChEMBL document CHEMBL1137786, “Design, synthesis, biological evaluation, and structure-activity relationship (SAR) discussion of dipeptidyl boronate proteasome inhibitors, part I: comprehensive understanding of the SAR of alpha-amino acid boronates” (J Med Chem, 2009).

Key:
[1] = Inhibition of chymotrypsin-like activity of human 20s proteasome beta 5 subunit assessed as hydrolysis of fluorogenic substrate
HeLa = assay: Cytotoxicity against human HeLa cells after 72 hrs by MTT assay; format: functional, cell-based
Method in brief: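 HeLa cells were cultured in EMEM with 10% FBS at 37 °C, 5% CO2. MTT added from a 5 mg/mL solution for 4 h at 37 °C. Plates centrifuged, formazan dissolved in DMSO, A540 read.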

NCI-H460 = assay: Cytotoxicity against human H460 cells after 72 hrs by MTT assay; format: functional, cell-based; conditions: NCI-H460, 72 h
Method in brief: (§1)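 BGC-823, KB, NCI-H460, HepG2 and SW-480 cells were maintained in RPMI 1640 with 10% FBS at 37 °C, 5% CO2. MTT added from a 5 mg/mL solution for 4 h at 37 °C. Formazan dissolved in DMSO after centrifugation, A540 read.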

HL-60 = assay: Cytotoxicity against human HL60 cells after 72 hrs by MTT assay; format: functional, cell-based; conditions: HL-60, 72 h
Method in brief: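 HL-60 cells grown in IMDM with 20% FBS at 37 °C, 5% CO2. MTT added from a 5 mg/mL solution for 4 h at 37 °C. Plates centrifuged, medium discarded, formazan dissolved in DMSO, absorbance read at 540 nm.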

BGC-823 = assay: Cytotoxicity against human BGC823 cells after 72 hrs by MTT assay; format: functional, cell-based; conditions: BGC-823, 72 h; method in brief: as §1
SW480 = assay: Cytotoxicity against human SW480 cells after 72 hrs by MTT assay; format: functional, cell-based; conditions: SW480, 72 h; method in brief: as §1
KB = assay: Cytotoxicity against human KB cells after 72 hrs by MTT assay; format: functional, cell-based; method in brief: as §1
SK-OV-3 = assay: Cytotoxicity against human SKOV3 cells after 72 hrs by MTT assay; format: functional, cell-based; conditions: SK-OV-3, 72 h
Method in brief: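 SKOV-3 cells were cultured in McCoy's 5A with 10% FBS at 37 °C, 5% CO2. MTT added from a 5 mg/mL solution for 4 h at 37 °C. Formazan dissolved in DMSO, absorbance measured at 540 nm.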

U-266 = assay: Cytotoxicity against human U266 cells after 72 hrs by MTT assay; format: functional, cell-based; conditions: U-266, 72 h
Method in brief: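 U266 myeloma cells were grown in RPMI 1640 with 15% FBS at 37 °C, 5% CO2. MTT added from a 5 mg/mL solution for 4 h at 37 °C. Plates centrifuged, formazan dissolved in DMSO, absorbance at 540 nm.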

A549 = assay: Cytotoxicity against human A549 cells after 72 hrs by MTT assay; format: functional, cell-based; conditions: A549, 72 h
Method in brief: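 A549 cells were cultured in F12-K with 10% FBS at 37 °C, 5% CO2. MTT from a 5 mg/mL solution added for 4 h at 37 °C. Medium removed after centrifugation, formazan taken up in DMSO, read at 540 nm.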

HepG2 = assay: Cytotoxicity against human HepG2 cells after 72 hrs by MTT assay; format: functional, cell-based; conditions: HepG2, 72 h; method in brief: as §1

SMILES | IC50 [1] | other results
CC(C)C[C@H](NC(=O)[C@H](Cc1cccc2ccccc12)NC(=O)c1cccc2c1CCCC2)B1OC2C[C@@H]3C[C@@H](C3(C)C)[C@]2(C)O1 (some centres not stated) | 1.34 nM | –
CC(C)C[C@H](NC(=O)[C@H](Cc1ccc2ccccc2c1)NC(=O)C1CCCc2ccccc21)B1OC2C[C@@H]3C[C@@H](C3(C)C)[C@]2(C)O1 (some centres not stated) | 1.16 nM | –
Cc1ccc(C[C@H](NC(=O)[C@H](Cc2c[nH]c3ccccc23)NC(=O)OCc2ccccc2)B2O[C@@H]3C[C@@H]4C[C@@H](C4(C)C)[C@]3(C)O2)cc1 | 3.34 nM | –
CC(C)C[C@H](NC(=O)[C@H](Cc1ccccc1)NC(=O)c1cccc2c1CCCC2)B1O[C@@H]2C[C@@H]3C[C@@H](C3(C)C)[C@]2(C)O1 | 0.76 nM | –
CC(C)(C)OC(=O)N[C@@H](Cc1ccc(O)cc1)C(=O)N[C@@H](Cc1ccccc1)B1O[C@@H]2C[C@@H]3C[C@@H](C3(C)C)[C@]2(C)O1 | 114 nM | –
CC(C)C[C@H](NC(=O)[C@H](CC(C)C)NC(=O)C1CCCc2ccccc21)B1O[C@@H]2C[C@@H]3C[C@@H](C3(C)C)[C@]2(C)O1 (some centres not stated) | 14.2 nM | –
CCC(C)[C@H](NC(=O)C1CCCc2ccccc21)C(=O)N[C@@H](CC(C)C)B1O[C@@H]2C[C@@H]3C[C@@H](C3(C)C)[C@]2(C)O1 (some centres not stated) | 17.2 nM | –
CC1(C)[C@@H]2C[C@H]3OB([C@H](Cc4ccc(F)cc4)NC(=O)[C@H](Cc4ccccc4)NC(=O)c4cnccn4)O[C@@]3(C)[C@H]1C2 | 3.21 nM | –
CC(C)C[C@H](NC(=O)[C@H](Cc1ccc2ccccc2c1)NC(=O)C1CCCc2ccccc21)B1O[C@@H]2C[C@@H]3C[C@@H](C3(C)C)[C@]2(C)O1 (some centres not stated) | 7.63 nM | –
Cc1ccc(C[C@H](NC(=O)[C@H](Cc2ccccc2)NC(=O)C2CCc3ccccc3C2)B2O[C@@H]3C[C@@H]4C[C@@H](C4(C)C)[C@]3(C)O2)cc1 (some centres not stated) | 1.16 nM | –
Cc1ccc(C[C@H](NC(=O)[C@H](Cc2ccccc2)NC(=O)[C@H]2CCCc3ccccc32)B2O[C@@H]3C[C@@H]4C[C@@H](C4(C)C)[C@]3(C)O2)cc1 | 6.7 nM | –
CC(C)C[C@H](NC(=O)[C@H](Cc1cccc2ccccc12)NC(=O)c1ccc2ccccc2c1)B1O[C@@H]2C[C@@H]3C[C@@H](C3(C)C)[C@]2(C)O1 | 2.46 nM | –
CC1(C)[C@@H]2C[C@H]3OB([C@H](Cc4ccccc4)NC(=O)[C@H](Cc4ccccc4)NC(=O)[C@H]4CCCc5ccccc54)O[C@@]3(C)[C@H]1C2 | 5.24 nM | –
CC(C)C[C@H](NC(=O)[C@H](Cc1c[nH]c2ccccc12)NC(=O)OCc1ccccc1)B1O[C@@H]2C[C@@H]3C[C@@H](C3(C)C)[C@]2(C)O1 | 41.2 nM | –
CC1(C)[C@@H]2C[C@H]3OB([C@H](Cc4ccc(F)cc4)NC(=O)[C@H](Cc4ccccc4)NC(=O)[C@H]4CCCc5ccccc54)O[C@@]3(C)[C@H]1C2 | 1.26 nM | –
CCCC[C@H](NC(=O)[C@H](Cc1ccccc1)NC(C)=O)B1O[C@@H]2C[C@@H]3C[C@@H](C3(C)C)[C@]2(C)O1 | 8.46 nM | –
CC(=O)N[C@@H](Cc1ccccc1)C(=O)N[C@@H](Cc1ccc(C)cc1)B1O[C@@H]2C[C@@H]3C[C@@H](C3(C)C)[C@]2(C)O1 | 2.73 nM | –
CC(C)C[C@H](NC(=O)[C@H](Cc1ccc(O)cc1)NC(=O)OC(C)(C)C)B1O[C@@H]2C[C@@H]3C[C@@H](C3(C)C)[C@]2(C)O1 | 16.4 nM | –
CC(C)C[C@H](NC(=O)OC(C)(C)C)C(=O)N[C@@H](Cc1ccccc1)B1O[C@@H]2C[C@@H]3C[C@@H](C3(C)C)[C@]2(C)O1 | 120 nM | –
Cc1ccc(C[C@H](NC(=O)[C@H](CC(C)C)NC(=O)OC(C)(C)C)B2O[C@@H]3C[C@@H]4C[C@@H](C4(C)C)[C@]3(C)O2)cc1 | 471 nM | –
CC(C)C[C@@H](NC(=O)[C@H](Cc1ccccc1)NC(=O)c1cccc2c1CCCC2)B(O)O | 9.19 nM | –
CC(C)C[C@@H](NC(=O)[C@H](Cc1ccccc1)NC(=O)C1CCCc2ccccc21)B(O)O (some centres not stated) | 2290 nM | –

SMILES | IC50 [1] | other results
O=C(N[C@@H](Cc1ccccc1)C(=O)N[C@@H](Cc1ccc(F)cc1)B(O)O)c1cnccn1 | 4.37 nM | –
CC(C)C[C@H](NC(=O)[C@H](Cc1ccccc1)NC(=O)[C@H]1CCCc2ccccc21)B(O)O | 1.2 nM | IC50 (HeLa): 37.5 nM; IC50 (NCI-H460): 36 nM; IC50 (HL-60): 9.55 nM; IC50 (BGC-823): 580 nM; IC50 (SW480): 30 nM; IC50 (KB): 70 nM; IC50 (SK-OV-3): 40 nM; IC50 (U-266): 2.28 nM; IC50 (A549): 38.5 nM; IC50 (HepG2): 60 nM
CC(C)C[C@H](NC(=O)[C@H](Cc1ccccc1)NC(=O)c1cccc2c1CCCC2)B(O)O | 1.6 nM | IC50 (HeLa): 23.2 nM; IC50 (NCI-H460): 21.5 nM; IC50 (HL-60): 9.25 nM; IC50 (BGC-823): 1210 nM; IC50 (SW480): 30 nM; IC50 (KB): 9.8 nM; IC50 (SK-OV-3): 60 nM; IC50 (U-266): 2.95 nM; IC50 (A549): 40.5 nM; IC50 (HepG2): 13.1 nM
CCCC[C@H](NC(=O)[C@H](Cc1ccccc1)NC(=O)[C@H]1CCCc2ccccc21)B1O[C@@H]2C[C@@H]3C[C@@H](C3(C)C)[C@]2(C)O1 | 1.92 nM | –
CC(C)C[C@H](NC(=O)[C@H](Cc1cccc2ccccc12)NC(=O)C1CCCc2ccccc21)B1O[C@@H]2C[C@@H]3C[C@@H](C3(C)C)[C@]2(C)O1 (some centres not stated) | 4.26 nM | –
CC(C)C[C@H](NC(=O)[C@H](Cc1ccccc1)NC(=O)c1cnccn1)B1O[C@@H]2C[C@@H]3C[C@@H](C3(C)C)[C@]2(C)O1 | 1.92 nM | –
CC(C)C[C@H](NC(=O)[C@@H](NC(=O)c1cccc2c1CCCC2)C(C)C)B1O[C@@H]2C[C@@H]3C[C@@H](C3(C)C)[C@]2(C)O1 | 6.96 nM | –
CC(C)C[C@H](NC(=O)[C@H](Cc1ccccc1)NC(=O)C1CCCc2ccccc21)B1O[C@@H]2C[C@@H]3C[C@@H](C3(C)C)[C@]2(C)O1 (some centres not stated) | 4.18 nM | –
CC(C)C[C@H](NC(=O)[C@H](CC(C)C)NC(=O)c1cccc2c1CCCC2)B1O[C@@H]2C[C@@H]3C[C@@H](C3(C)C)[C@]2(C)O1 | 1.15 nM | –
CC(C)C[C@H](NC(=O)[C@H](Cc1ccc2ccccc2c1)NC(=O)[C@H]1CCCc2ccccc21)B1O[C@@H]2C[C@@H]3C[C@@H](C3(C)C)[C@]2(C)O1 | 6.12 nM | –
CC(C)C[C@H](NC(=O)[C@H](Cc1ccccc1)NC(=O)[C@@H]1CCCc2ccccc21)B1O[C@@H]2C[C@@H]3C[C@@H](C3(C)C)[C@]2(C)O1 | 5.17 nM | –
CC1(C)[C@@H]2C[C@H]3OB([C@H](Cc4ccccc4)NC(=O)[C@H](Cc4ccccc4)NC(=O)C4CCc5ccccc5C4)O[C@@]3(C)[C@H]1C2 (some centres not stated) | 3.37 nM | –
CC(C)C[C@H](NC(=O)[C@H](Cc1c[nH]c2ccccc12)NC(=O)C1CCCc2ccccc21)B1O[C@@H]2C[C@@H]3C[C@@H](C3(C)C)[C@]2(C)O1 (some centres not stated) | 3.67 nM | –
CC(C)C[C@H](NC(=O)[C@H](Cc1ccccc1)NC(=O)[C@H]1CCCc2ccccc21)B1O[C@@H]2C[C@@H]3C[C@@H](C3(C)C)[C@]2(C)O1 | 1.12 nM | –
CC(C)C[C@H](NC(=O)[C@@H](NC(=O)C1CCCc2ccccc21)C(C)C)B1O[C@@H]2C[C@@H]3C[C@@H](C3(C)C)[C@]2(C)O1 (some centres not stated) | 39 nM | –
Cc1ccc(C[C@H](NC(=O)[C@H](Cc2ccccc2)NC(=O)c2cnccn2)B2O[C@@H]3C[C@@H]4C[C@@H](C4(C)C)[C@]3(C)O2)cc1 | 4.85 nM | –
CC(C)C[C@H](NC(=O)[C@H](Cc1ccccc1)NC(=O)C1CCc2ccccc2C1)B1O[C@@H]2C[C@@H]3C[C@@H](C3(C)C)[C@]2(C)O1 (some centres not stated) | 1.46 nM | –
CC(=O)N[C@@H](Cc1ccccc1)C(=O)N[C@@H](CC(C)C)B1O[C@@H]2C[C@@H]3C[C@@H](C3(C)C)[C@]2(C)O1 | 2.34 nM | –
CCC[C@H](NC(=O)[C@H](CC(C)C)NC(=O)OC(C)(C)C)B1O[C@@H]2C[C@@H]3C[C@@H](C3(C)C)[C@]2(C)O1 | 49.5 nM | –
CC(C)C[C@@H](NC(=O)[C@H](Cc1ccccc1)NC(=O)c1cnccn1)B(O)O | 700 nM | –
CC(C)C[C@H](NC(=O)[C@H](Cc1ccccc1)NC(=O)c1cnccn1)B(O)O [BORTEZOMIB] | – | IC50 (HeLa): 92 nM; IC50 (NCI-H460): 115 nM; IC50 (HL-60): 5.5 nM; IC50 (BGC-823): 880 nM; IC50 (SW480): 50 nM; IC50 (KB): 59.5 nM; IC50 (SK-OV-3): 130 nM; IC50 (U-266): 2.45 nM; IC50 (A549): 255 nM; IC50 (HepG2): 37.5 nM
